pEC50, pIC50: −log10 of the molar value.
Assays:
NIH3T3 [1] = assay: Effective dose against murine 3T3 fibroblasts cells; assay type: functional; conditions: Mus musculus, read-out: ED50 (the source's name)
Summary of the method: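 Murine 3T3 fibroblasts were grown in RPMI 1640 with 10% FBS and held 72 h with compound at 37 °C, 5% CO2.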

[2] = target: Protein farnesyltransferase (Homo sapiens, UniProt P49354+P49356); assay: Inhibition of mammalian protein farnesyltransferase; assay type: protein-complex assay
[3] = tested on: Trypanosoma brucei brucei; assay: Effective dose required to inhibit the growth of Trypanosoma brucei; assay type: functional; conditions: read-out: ED50 (the source's name)
Summary of the method: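 Bloodstream-form strain 427 was grown in HMI-9 with 10% FBS at 37 °C, 5% CO2. Cells were seeded at 1 × 10^4 trypomastigotes/well in triplicate, with serial dilutions from 20 mM DMSO stocks. Growth was read with Alamar Blue at 48 h, pentamidine served as positive control, and ED50 was fitted from the curves.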

[4] = tested on: Trypanosoma brucei rhodesiense; assay: Effective dose required to inhibit the growth of Trypanosoma brucei rhodesiense; assay type: functional; conditions: read-out: ED50 (the source's name)
Summary of the method: (§1)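 Bloodstream-form trypomastigotes of strain STIB 900 were grown in HMI-18 with nonessential amino acids, glucose and 15% heat-inactivated FCS at 37 °C, 5% CO2. Compounds were given as serial dilutions, in triplicate, from 1 × 10^4 cells/well. Cultures ran 72 h before Alamar Blue read-out, and ED50 was fitted.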

NIH3T3 [5] = assay: Dose required to block Ras farnesylation in mouse 3T3 fibroblasts; assay type: functional; conditions: read-out: ED50 (the source's name)
[6] = target: protein farnesyltransferase (Trypanosoma brucei); assay: Inhibition of Trypanosoma brucei protein farnesyltransferase
[7] = tested on: protein farnesyltransferase (Trypanosoma brucei); assay: Inhibition of against Trypanosoma brucei protein farnesyltransferase at 50 nM concentration
[8] = tested on: Trypanosoma brucei rhodesiense; assay: Dose required to inhibit growth of Trypanosoma brucei rhodesiense; 14->60 uM; assay type: functional; conditions: read-out: ED50 (the source's name); summary of the method: as §1
[9] = target: protein farnesyltransferase (Trypanosoma brucei); assay: Inhibition of Trypanosoma brucei protein farnesyltransferase at 50 nM

| SMILES | pEC50 (NIH3T3 [1]) | pIC50 [2] | pEC50 [3] | pEC50 [4] | pEC50 (NIH3T3 [5]) | pIC50 [6] | inhibition [7] [%] | pEC50 [8] | pIC50 [9] |
| --- | --- | --- | --- | --- | --- | --- | --- | --- | --- |
| CSCC[C@H](NC(=O)c1ccc(CNCc2c[nH]cn2)cc1-c1ccccc1C)C(=O)O | < 4.60 | 9.07 | 6.00 | 6.70 | 7.70 | 8.74 | 96.1 | – | – |
| CSCC[C@H](NC(=O)c1ccc(NC(=O)Cc2cncn2C)cc1-c1ccccc1C)C(=O)O | < 4.60 | – | < 4.60 | < 4.22 | – | 8.18 | 83.2 | – | – |
| CSCC[C@H](NC(=O)c1ccc(NCc2cncn2Cc2ccc(-c3ccccc3)cc2)cc1-c1ccccc1)C(=O)O | – | – | < 5.00 | – | – | – | 85.6 | < 4.22 | 8.10 |
